Drawing on ChEMBL document CHEMBL4130520 (ACS Med Chem Lett, 2017), this text covers IC50 and MIC90 for five compounds.

Each structure is given as a SMILES string. Values after ≈ are worked out from the molar mass of the structure shown.

Assay [1] concerns the target Voltage-gated inwardly rectifying potassium channel KCNH2 (Homo sapiens, UniProt Q12809). Briefly: Inhibition of human ERG.
The subject of assay [2] is Mycobacterium tuberculosis. Briefly: Antitubercular activity against Mycobacterium tuberculosis H37Rv after 4 days by MABA method. It counts as functional. Conditions: 96 h. The method in brief: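 Aerobic culture of H37Rv in microplate Alamar blue assay. MIC90 taken as the minimum concentration giving 90% growth inhibition. Each value is the mean of at least two independent determinations. Most compounds were tested as RS,SR diastereomer mixtures; a few were tested only as the pure R,S enantiomer.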
In general terms: Alamar Blue is a resazurin reagent that responds to reducing activity.

Voltage-gated inwardly rectifying potassium channel KCNH2, sequence (Q12809 whole entry): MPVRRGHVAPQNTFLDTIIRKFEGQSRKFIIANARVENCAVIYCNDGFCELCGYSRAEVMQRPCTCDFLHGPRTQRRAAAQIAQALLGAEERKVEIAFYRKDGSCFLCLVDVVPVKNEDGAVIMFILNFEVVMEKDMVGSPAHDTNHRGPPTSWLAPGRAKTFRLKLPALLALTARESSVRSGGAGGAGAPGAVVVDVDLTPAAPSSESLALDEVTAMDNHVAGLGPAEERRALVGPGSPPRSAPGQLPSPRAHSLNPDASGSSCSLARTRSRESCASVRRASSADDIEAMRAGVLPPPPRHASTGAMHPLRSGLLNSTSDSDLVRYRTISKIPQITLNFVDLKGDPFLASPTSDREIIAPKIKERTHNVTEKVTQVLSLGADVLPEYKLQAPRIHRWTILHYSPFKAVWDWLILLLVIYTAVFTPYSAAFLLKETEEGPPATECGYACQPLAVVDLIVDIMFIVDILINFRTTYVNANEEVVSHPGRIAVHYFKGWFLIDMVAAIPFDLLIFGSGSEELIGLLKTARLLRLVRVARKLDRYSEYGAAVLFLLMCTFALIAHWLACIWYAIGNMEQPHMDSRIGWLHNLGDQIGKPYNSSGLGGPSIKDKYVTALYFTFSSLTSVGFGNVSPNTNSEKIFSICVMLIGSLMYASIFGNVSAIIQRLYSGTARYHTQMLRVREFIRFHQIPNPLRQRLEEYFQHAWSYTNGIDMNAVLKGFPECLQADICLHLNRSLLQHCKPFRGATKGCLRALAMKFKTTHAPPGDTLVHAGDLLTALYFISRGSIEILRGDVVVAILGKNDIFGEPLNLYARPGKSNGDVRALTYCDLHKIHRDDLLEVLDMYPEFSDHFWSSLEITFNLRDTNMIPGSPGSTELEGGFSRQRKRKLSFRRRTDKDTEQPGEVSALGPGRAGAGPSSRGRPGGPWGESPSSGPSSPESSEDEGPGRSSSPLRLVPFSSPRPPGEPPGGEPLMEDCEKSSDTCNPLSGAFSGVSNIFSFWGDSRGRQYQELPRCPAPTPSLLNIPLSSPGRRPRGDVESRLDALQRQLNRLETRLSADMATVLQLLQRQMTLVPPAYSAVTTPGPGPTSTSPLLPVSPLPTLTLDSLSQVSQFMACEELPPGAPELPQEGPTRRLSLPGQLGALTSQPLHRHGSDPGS

Consider `COc1nc2ccc(C(=O)N(C)C)cc2cc1C(c1ccccc1)C(O)(CCN(C)C)c1cccc2ccccc12` (stereo not given), for which the IC50 in assay [1] stood at 6.3 µM. The compound further registered an MIC90 in assay [2] of 2.2 µg/mL (≈ 4.02 µM).
The like results for `COc1nc2ccc(CC(C)=O)cc2cc1C(c1ccccc1)C(O)(CCN(C)C)c1cccc2ccccc12` (stereo not given) were, in that order, 10 µM and > 7 µg/mL.
As for `COc1nc2ccc(CO)cc2cc1C(c1ccccc1)C(O)(CCN(C)C)c1cccc2ccccc12` (stereo not given), in assay [1], the IC50 turned out to be 10 µM. The same compound gave an MIC90 in assay [2] of 1.6 µg/mL (≈ 3.16 µM).
`COc1nc2ccc(C(=O)O)cc2cc1C(c1ccccc1)C(O)(CCN(C)C)c1cccc2ccccc12` (stereo not given) showed an IC50 in assay [1] of 10 µM. Moreover, the MIC90 in assay [2] is > 6.7 µg/mL.
The corresponding values for `COc1nc2ccc(CN)cc2cc1C(c1ccccc1)C(O)(CCN(C)C)c1cccc2ccccc12` (stereo not given) are 1.7 µM and > 12 µg/mL.

As usually defined, the IC50 is the concentration at which inhibition is half-maximal. What is called MIC90 is the lowest concentration that inhibits either 90% of growth or 90% of the strains tested, depending on the study.
